Screens as filed in PubChem.
Only some compounds are listed: those with a hit (about 2.9% of all), similar ones and a draw of the others.
S100A4 MyoIIA – blocks human S100A4 binding to myosin IIA peptide; 0.14% of 360,000 active; inhibition, % at 10.7 µM; P26447; AID 652163; S100A4/TAMRA-MyoIIA peptide fluorescence polarization;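 active = mean inhibition of at least 70% across replicates, with every replicate also reaching that level; inconclusive = mean inhibition reaches 70% but some replicates fall short; inactive = mean inhibition below 70%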
Target sequence (P26447 whole entry, looked up): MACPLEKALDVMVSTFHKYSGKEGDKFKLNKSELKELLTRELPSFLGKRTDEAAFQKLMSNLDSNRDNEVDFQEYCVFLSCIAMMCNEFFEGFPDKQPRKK
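incubation = readout 5 min after mixing, signal stable up to 60 min | system = S100A4 monomer protein | buffer or medium = HEPES pH 7.2 with CaCl2, KCl, NaCl, DTT, Triton | benchmarks = neutral control DMSO, positive control TFP | also added = fluorescent myosin IIA peptide, 5 nM | compound dosing = one concentration per compound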
SIRT5 block – inhibitors of human sirtuin-5 desuccinylase; Q9NXA8; Purified SirT5, succinyl-peptide AMC, trypsin-coupled fluorescence; inhibition, % at 15 µM; 1.1% of 330,000 active; AID 652115; in the data active = inhibition above about 15%; inconclusive = no clear call, values can overlap the other calls
Target sequence (Q9NXA8 whole entry, looked up): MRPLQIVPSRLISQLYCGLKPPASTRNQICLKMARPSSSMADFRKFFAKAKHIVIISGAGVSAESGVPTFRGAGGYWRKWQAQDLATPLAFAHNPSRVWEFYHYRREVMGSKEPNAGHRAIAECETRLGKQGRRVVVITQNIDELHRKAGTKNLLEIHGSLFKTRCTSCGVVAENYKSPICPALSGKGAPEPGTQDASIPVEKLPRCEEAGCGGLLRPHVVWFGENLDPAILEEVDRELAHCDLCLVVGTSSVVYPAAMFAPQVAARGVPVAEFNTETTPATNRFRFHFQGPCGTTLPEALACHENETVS
C2C12 statin – suppression of simvastatin myotoxicity; C2C12 myotubes + simvastatin, ATP luminescence, 48 h; scaled: DMSO 0, geranylgeraniol control 100; rescue of ATP level, % at 7.49 µM; 0.78% of 330,000 active; AID 602340;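 active = mean ATP rescue above about 67%, or every replicate alone reaching that limit, limit read from the data, passing the limit was not always enough; inconclusive = no clear call, values can overlap the other calls; inactive = mean under the limit and some replicate under it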;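 also: myotubes were challenged with 10 µM simvastatin during compound exposure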
PGC1a acetyl inh – modulators of PGC1a acetylation | U2OS PGC1a acetylation, AlphaScreen anti-acetyl-lysine; with virally co-expressed GCN5 acetyltransferase | inhibition, % at 15.6 µM | 0.17% of 350,000 active;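 active = every replicate shows inhibition of at least 40%; inconclusive = mean inhibition at least 40% but some replicate below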
DENV2 CPE – inhibitors of DENV2 cytopathic effect; DENV2-infected cells, cytopathic effect rescue, plate reader; CPE inhibition, % at 9.99 µM; 1.7% of 350,000 active; in the data active = CPE inhibition above about 20%, passing the limit was not always enough; inconclusive = no clear call, values can overlap the other calls; tested in BHK-21 cells
Each line names hits and unclear results; the compound was inactive in the other large screens; ! = not confirmed by another sample.

COc1ccc(C(=O)CC(=O)C(=O)Nc2cccc([N+](=O)[O-])c2C)cc1	DENV2 CPE 29.9 (no result: C2C12 statin, PGC1a acetyl inh)
C[C@@H]1CCCCO[C@@H](CN(C)CC2CCCCC2)[C@@H](C)CN([C@@H](C)CO)C(=O)c2cc(NC(=O)Nc3ccccc3)ccc2O1	none (no result: C2C12 statin)
O=C([C@H]1[C@H](CO)[C@H]2Cn3c(cccc3=O)[C@@H]1N2Cc1ccccc1)N1CCCCC1	none (no result: PGC1a acetyl inh)
O=C(c1cccc(-c2ccc(O)cc2)c1)N1CCOCC1	none (no result: S100A4 MyoIIA, SIRT5 block, DENV2 CPE)
O=C(C[C@H]1CC[C@@H]2[C@H](COC[C@H](O)CN2C(=O)c2ccccn2)O1)N1CCN(c2ccccc2)CC1	DENV2 CPE 38.9
C[C@H](CO)N1C[C@H](C)[C@@H](CN(C)S(=O)(=O)c2cn(C)cn2)Oc2c(NS(C)(=O)=O)cccc2C1=O	none
COc1ccc(S(=O)(=O)N(C)C[C@H]2OCCCC[C@@H](C)Oc3ccc(NC(=O)Nc4ccc(F)cc4)cc3C(=O)N([C@@H](C)CO)C[C@H]2C)cc1	SIRT5 block 17
CO[C@H]1CN(C)C(=O)c2cc(NC(=O)Nc3cccc(Cl)c3)ccc2OC[C@H](C)N(C(=O)Nc2c(C)noc2C)C[C@@H]1C	none (no result: S100A4 MyoIIA, SIRT5 block, DENV2 CPE)
C[C@@H]1CN([C@H](C)CO)C(=O)c2cc(C3=CCCCC3)cnc2O[C@@H]1CN(C)C(=O)Cc1cccnc1	DENV2 CPE 56.0
C[C@@H]1CCCCO[C@@H](CN(C)S(=O)(=O)c2cn(C)cn2)[C@H](C)CN([C@@H](C)CO)C(=O)c2cc(NC(=O)Nc3ccc(F)cc3)ccc2O1	none (no result: C2C12 statin)
COc1ccc(/C=C/C(=O)Nc2ccc(OC)nc2)cc1	C2C12 statin 84.4
Cc1ccc(S(=O)(=O)N(C)C[C@H]2Oc3ccc(NC(=O)Nc4ccc(F)cc4)cc3CC(=O)N([C@H](C)CO)C[C@@H]2C)cc1	DENV2 CPE 80
O=C(NC1CCCC1)[C@H]1[C@H](CO)[C@H]2Cn3c(ccc(-c4cccnc4)c3=O)[C@@H]1N2CC1CC1	none (no result: PGC1a acetyl inh)
Cc1ccc(-c2cnc3c(c2)C(=O)N([C@@H](C)CO)C[C@@H](C)[C@H](CN(C)S(C)(=O)=O)O3)cc1	none
CC1(C)N=C(N)N=C(N)N1c1ccc(F)cc1F	C2C12 statin 104 (no result: S100A4 MyoIIA, SIRT5 block, DENV2 CPE)
COCC(=O)N1CCCCN2[C@H](CO)[C@H](c3ccc(-c4ccc(C)cc4)cc3)[C@@H]2C1	DENV2 CPE inconclusive
C[C@H](CO)N1C[C@H](C)[C@H](CN(C)Cc2cncnc2)Oc2cc(C#CC3CCCC3)ccc2S1(=O)=O	SIRT5 block 17
C[C@H](CO)N1C[C@H](C)[C@H](CN(C)Cc2ccc3c(c2)OCO3)OCCCC[C@H](C)Oc2ccc(NC(=O)NC3CCCCC3)cc2C1=O	DENV2 CPE 26 (no result: C2C12 statin)
Cc1ccc(S(=O)(=O)N(C)C[C@@H]2OCCCC[C@H](C)Oc3ccc(NC(=O)Nc4ccc(C(F)(F)F)cc4)cc3C(=O)N([C@H](C)CO)C[C@@H]2C)cc1	DENV2 CPE 23.0 (no result: C2C12 statin)
C[C@@H]1CN([C@H](C)CO)S(=O)(=O)c2ccc(Br)cc2O[C@@H]1CN(C)C(=O)CN1CCOCC1	DENV2 CPE 55!
COc1cccc(-c2ccc3n(c2=O)C[C@H]2[C@H](CO)[C@@H](C(=O)NCC4CC4)[C@@H]3N2S(C)(=O)=O)c1	none (no result: S100A4 MyoIIA, PGC1a acetyl inh)
COc1ccc(CN(C)C[C@H]2OCCCC[C@H](C)Oc3ccc(NS(=O)(=O)c4cn(C)cn4)cc3C(=O)N([C@H](C)CO)C[C@H]2C)cc1	none (no result: C2C12 statin)
c1ccc(Sc2ccccn2)cc1	PGC1a acetyl inh 75.8 (no result: C2C12 statin)
Cc1ccc(NC(=O)CN2C(=O)N/C(=C/c3cc(C)n(-c4ccc(C(=O)O)cc4)c3C)C2=O)cc1	SIRT5 block 25.9 (no result: C2C12 statin)
CCC(C)[C@H](NS(=O)(=O)c1ccc(C)cc1)C(=O)N1CCC(C(=O)N2CCC(C(=O)OC)CC2)CC1 (some centres undefined)	DENV2 CPE 82.3 (no result: SIRT5 block)
O=C1CN(C(=O)COC(=O)CCSc2ccccc2Cl)c2ccccc2N1	C2C12 statin 106 (no result: DENV2 CPE)
NCCCCCCNC(=O)[C@H]1C[C@H]2C(=O)N[C@@H](Cc3ccccc3)C(=O)N2[C@H]1c1cccc(OCCO)c1	DENV2 CPE 21.2 (no result: C2C12 statin)
Cc1noc(C)c1NC(=O)Nc1ccc2c(c1)C(=O)N([C@H](C)CO)C[C@@H](C)[C@H](CN(C)Cc1ccc(Cl)c(Cl)c1)OCCCC[C@@H](C)O2	none (no result: C2C12 statin)
CNC[C@H]1Oc2ccc(NC(=O)c3ccncc3)cc2CC(=O)N([C@H](C)CO)C[C@@H]1C	DENV2 CPE 64
O=C(O)C1Nc2c(Cl)cc(Cl)cc2C2C=CCC12 (centres undefined)	none (no result: S100A4 MyoIIA, SIRT5 block, DENV2 CPE)
C[C@@H]1CN([C@@H](C)CO)C(=O)c2cccc(NC(=O)Nc3ccc(F)cc3)c2O[C@@H]1CN(C)Cc1ccc(Oc2ccccc2)cc1	DENV2 CPE 55!
O=C(CC1c2cc(F)ccc2C=C(c2ccsc2)N1c1ccc(C#CCCO)cc1)c1ccco1 (centres undefined)	SIRT5 block 17 (no result: C2C12 statin, PGC1a acetyl inh)
CCCCCn1c(CN2CCN(c3cccc(Cl)c3)CC2)nc2c1c(=O)[nH]c(=O)n2C	none (no result: S100A4 MyoIIA, SIRT5 block, DENV2 CPE)
Cc1noc(C)c1S(=O)(=O)N(C)C[C@H]1OCCCC[C@@H](C)Oc2ccc(NC(=O)Nc3ccc(F)cc3)cc2C(=O)N([C@H](C)CO)C[C@@H]1C	none (no result: C2C12 statin)
O=C(C[C@H]1CC[C@@H](NC(=O)Nc2ccccc2F)[C@@H](CO)O1)NCc1ccc(Cl)cc1	none
O=C(c1cc(C2CC2)on1)N1CCCC(N2CCN(c3cccc(C(F)(F)F)c3)CC2)C1 (centres undefined)	PGC1a acetyl inh inconclusive, DENV2 CPE 30
COC(=O)c1ccc(/C=C2/SC(=S)N(CCC(=O)NCCCN3CCOCC3)C2=O)cc1	SIRT5 block 23.2
COc1cccc(NC(=O)c2ccccc2-c2ccccc2C(=O)O)c1	PGC1a acetyl inh 81.3
O=C(C[C@@H]1C[C@@H]2c3cc(NC(=O)Nc4ccccc4F)ccc3O[C@@H]2[C@H](CO)O1)NCC1CC1	DENV2 CPE 68
O=C(C[C@@H]1C[C@H]2c3cc(NC(=O)Nc4ccccc4F)ccc3O[C@H]2[C@H](CO)O1)NCC1CC1	SIRT5 block 22, DENV2 CPE 27
C[C@H]1CN([C@@H](C)CO)C(=O)CCCn2nncc2CO[C@@H]1CN(C)S(=O)(=O)c1cccs1	none
C#CCNC(=O)C[C@@H]1C[C@@]2(C(=O)OCC)CCC=C2N(Cc2cccc3ccccc23)C1=O	none (no result: C2C12 statin, PGC1a acetyl inh)
C=CCNC(=O)c1onc(CSc2ccc(F)c(F)c2)c1C(=O)NCC=C	none (no result: S100A4 MyoIIA, SIRT5 block, DENV2 CPE)
COc1cccc(S(=O)(=O)N(C)C[C@@H]2OCc3cnnn3CCCC(=O)N([C@@H](C)CO)C[C@@H]2C)c1	DENV2 CPE 20.1!
O=C(C[C@@H]1CC[C@H]2[C@@H](COC[C@H](O)CN2Cc2cccc(F)c2)O1)NCCc1ccncc1	none
C[C@@H]1CCCCO[C@H](CN(C)Cc2ccc(Cl)c(Cl)c2)[C@H](C)CN([C@@H](C)CO)C(=O)c2cc(NS(=O)(=O)c3ccc(Cl)cc3)ccc2O1	none (no result: C2C12 statin)
C[C@H](CO)N1C[C@H](C)[C@@H](CN(C)Cc2ccc(Cl)c(Cl)c2)OCCCC[C@H](C)Oc2ccc(NC(=O)C3CCCCC3)cc2C1=O	none (no result: C2C12 statin)
C[C@H](CO)N1C[C@H](C)[C@H](CN(C)C(=O)Nc2ccc3c(c2)OCO3)Oc2ccc(NC(=O)C3CC3)cc2CC1=O	none
